Measurements as given in ChEMBL document CHEMBL3804820, “2-hydroxyisoquinoline-1,3(2H,4H)-diones (HIDs) as human immunodeficiency virus type 1 integrase inhibitors: Influence of the alkylcarboxamide substitution of position 4” (Eur J Med Chem, 2016).

Key:
[1] = Cytotoxicity against human MT4 cells assessed as reduction in cell viability by MTT assay; type: cell-based
Procedure, shortened: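 MT-4 cell viability was measured by MTT reduction, run in parallel with the antiviral assay using 5-fold serial compound dilutions. CC50 is the concentration reducing viability by 50%.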

[2] = target: T1, Human immunodeficiency virus type 1 integrase (Human immunodeficiency virus 1, UniProt Q7ZJM1); experiment: Inhibition of HIV1 integrase using 3'-biotin-labelled and 5'-digoxigenin-labelled oligonucleotide substrate incubated for 1 hr by ELISA
T1 sequence (Q7ZJM1 whole entry): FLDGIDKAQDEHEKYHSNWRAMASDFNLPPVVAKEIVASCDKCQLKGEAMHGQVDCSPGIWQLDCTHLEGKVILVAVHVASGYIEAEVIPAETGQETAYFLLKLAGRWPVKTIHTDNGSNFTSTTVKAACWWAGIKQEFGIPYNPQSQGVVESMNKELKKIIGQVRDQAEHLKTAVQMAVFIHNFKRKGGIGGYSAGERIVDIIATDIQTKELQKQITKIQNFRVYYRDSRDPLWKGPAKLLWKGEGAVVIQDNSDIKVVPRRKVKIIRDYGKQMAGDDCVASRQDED
Procedure, shortened: (§1)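 ELISA with a 3'-biotin oligo and a 5'-digoxigenin partner oligo. Overall assay uses the full complementary oligo; strand transfer uses a precleaved oligo lacking the 3'-GT. Integrase at 160 nM final, annealed oligos 7 nM, in 10 mM MgCl2, 5 mM DTT, 20 mM HEPES pH 7.5, 0.5% PEG, 15% DMSO. Run 1 h at 37 °C, products denatured with NaOH, detected on avidin plates.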

[3] = target: T1, Human immunodeficiency virus type 1 integrase; experiment: Inhibition of HIV1 integrase strand transfer activity using 5'[digoxigenin]-GACCCTTTTAGTCAGTGTGGAAAATCTCTAGCA-3' as substrate incubated for 1 hr by ELISA; procedure, shortened: as §1
[4] = system: Human immunodeficiency virus 1; experiment: Selectivity ratio of EC50 for raltegravir resistant HIV1 harboring integrase G140S/Q148H double mutant infected in human MT4 cells to EC50 for wild type HIV1 3B infected in human MT4 cells; type: functional
Procedure, shortened: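 MT-4 cells were infected with 100–300 CCID₅₀ of virus stock (titrated in MT-4 cells) in the presence of 5-fold serial drug dilutions. EC₅₀ is the concentration giving 50% protection against virus-induced cytopathic effect, read by MTT reduction (MT-4/MTT assay). The value is the fold-change in EC₅₀ for each mutant strain relative to the wild-type HIV-1 strain.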

[5] = target: T2, CYP1A2 (Homo sapiens, UniProt P05177); experiment: Inhibition of human recombinant CYP1A2 using CEC as substrate at 10 uM incubated for 30 mins by fluorimetry relative to control; type: ADME; conditions: recombinant CYP1A2, probe CEC
T2 sequence (P05177 whole entry): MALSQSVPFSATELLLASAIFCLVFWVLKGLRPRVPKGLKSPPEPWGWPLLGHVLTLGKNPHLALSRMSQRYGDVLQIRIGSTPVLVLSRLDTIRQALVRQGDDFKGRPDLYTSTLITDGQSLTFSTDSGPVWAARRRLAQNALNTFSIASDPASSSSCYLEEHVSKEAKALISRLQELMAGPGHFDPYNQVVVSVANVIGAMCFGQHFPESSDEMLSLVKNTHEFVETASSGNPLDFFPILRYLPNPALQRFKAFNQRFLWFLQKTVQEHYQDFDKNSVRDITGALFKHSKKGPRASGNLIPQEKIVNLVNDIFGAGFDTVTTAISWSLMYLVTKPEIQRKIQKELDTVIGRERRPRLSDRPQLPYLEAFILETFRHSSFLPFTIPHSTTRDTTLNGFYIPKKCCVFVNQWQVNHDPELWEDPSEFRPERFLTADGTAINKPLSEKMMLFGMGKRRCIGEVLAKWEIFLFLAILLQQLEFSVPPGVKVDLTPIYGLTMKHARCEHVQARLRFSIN
Procedure, shortened: (§2)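 Recombinant CYP isoforms, each with its fluorogenic substrate: CYP1A2 and CYP2C19 with CEC, CYP2C9 and CYP2D6 with MFC, CYP3A4 with BFC. Read as percentage inhibition of control, standard contract assays.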

[6] = target: CYP2C9 (Homo sapiens, UniProt P11712); experiment: Inhibition of human recombinant CYP2C9 using MFC as substrate at 10 uM incubated for 40 mins by fluorimetry relative to control; type: ADME; conditions: recombinant CYP2C9, probe MFC; procedure, shortened: as §2
Chain of CYP2C9 (P11712 whole entry): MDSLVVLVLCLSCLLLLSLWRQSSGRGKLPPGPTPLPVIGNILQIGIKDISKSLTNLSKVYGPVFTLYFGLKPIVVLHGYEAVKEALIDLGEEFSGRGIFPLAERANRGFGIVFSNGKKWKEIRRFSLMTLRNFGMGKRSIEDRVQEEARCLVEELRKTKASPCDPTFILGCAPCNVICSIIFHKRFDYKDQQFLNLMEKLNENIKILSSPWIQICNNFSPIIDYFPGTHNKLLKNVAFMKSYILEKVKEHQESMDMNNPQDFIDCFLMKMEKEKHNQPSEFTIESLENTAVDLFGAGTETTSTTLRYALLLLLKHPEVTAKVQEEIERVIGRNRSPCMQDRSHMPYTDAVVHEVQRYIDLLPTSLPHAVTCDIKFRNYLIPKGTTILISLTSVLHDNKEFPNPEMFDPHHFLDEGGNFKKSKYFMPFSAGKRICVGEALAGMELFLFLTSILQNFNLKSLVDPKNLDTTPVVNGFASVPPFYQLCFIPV

[7] = target: CYP2D6 (Homo sapiens, UniProt P10635); experiment: Inhibition of human recombinant CYP2D6 using MFC as substrate at 10 uM incubated for 40 mins by fluorimetry relative to control; type: ADME; conditions: recombinant CYP2D6, probe MFC; procedure, shortened: as §2
Chain of CYP2D6 (P10635 whole entry): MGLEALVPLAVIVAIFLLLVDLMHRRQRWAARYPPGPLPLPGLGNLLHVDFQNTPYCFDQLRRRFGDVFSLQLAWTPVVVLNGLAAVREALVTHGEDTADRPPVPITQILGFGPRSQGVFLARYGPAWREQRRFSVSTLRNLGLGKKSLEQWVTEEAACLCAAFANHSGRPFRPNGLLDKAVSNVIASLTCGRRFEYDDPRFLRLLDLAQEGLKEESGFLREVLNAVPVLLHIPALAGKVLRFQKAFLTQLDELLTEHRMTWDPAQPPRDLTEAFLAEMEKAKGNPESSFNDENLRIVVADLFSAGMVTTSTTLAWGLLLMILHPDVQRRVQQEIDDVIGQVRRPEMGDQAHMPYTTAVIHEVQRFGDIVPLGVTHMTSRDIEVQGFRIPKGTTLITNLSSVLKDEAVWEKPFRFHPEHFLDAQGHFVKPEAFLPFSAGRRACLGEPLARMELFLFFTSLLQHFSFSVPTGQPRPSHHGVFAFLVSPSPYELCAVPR

[8] = system: MDCK-II; experiment: Inhibition of human P-gp expressed in MDCK2-MDR1 cells assessed as reduction in calcien-AM efflux at 1 uM incubated for 20 mins by fluorimetry relative to control; type: cell-based
Procedure, shortened: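 P-gp efflux inhibition in MDR1-MDCKII cells with calcein AM substrate, tested up to 100.0 µM. Read as percentage inhibition of control.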

[9] = Cytotoxicity against human HepG2 cells assessed as reduction in cell number at 30 uM after 72 hrs by fluorescent image analysis relative to untreated control; type: cell-based; conditions: read-out: INH
Procedure, shortened: (§3)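 Contract in vitro cytotoxicity panel covering cell number, intracellular free calcium, nuclear size, membrane permeability and mitochondrial membrane potential. Compounds tested at 1.0, 30.0 and 100.0 µM; values are percentage change versus untreated control, and IC50 where derived.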

[10] = system: HepG2; experiment: Cytotoxicity against human HepG2 cells assessed as increase in intracellular free calcium level at 1 uM after 72 hrs by fluorescent image analysis relative to untreated control; type: cell-based; conditions: hepg2, 72 h; procedure, shortened: as §3
[11] = system: HepG2; experiment: Cytotoxicity against human HepG2 cells assessed as increase in intracellular free calcium level at 30 uM after 72 hrs by fluorescent image analysis relative to untreated control; type: cell-based; conditions: hepg2, 72 h; procedure, shortened: as §3
[12] = Cytotoxicity against human HepG2 cells assessed as reduction in nuclear size at 100 uM after 72 hrs by fluorescent image analysis relative to untreated control; type: cell-based; conditions: read-out: INH; procedure, shortened: as §3
[13] = Cytotoxicity against human HepG2 cells assessed as reduction in mitochondrial membrane potential at 30 uM after 72 hrs by fluorescent image analysis relative to untreated control; type: cell-based; conditions: read-out: INH; procedure, shortened: as §3
[14] = Plasma protein binding in human at 10 uM incubated for 4 hrs by equilibrium dialysis method; type: ADME, cell-free; conditions: read-out: PPB
Procedure, shortened: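 Human plasma protein binding, given as percent bound and percent recovery, in a standard contract assay.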

[15] = Apparent permeability coefficient in human Caco2 cells at pH 6.5/7.4 at 10 uM; type: ADME, cell-based; conditions: Caco-2, pH 6.5
Procedure, shortened: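 A-to-B permeability measured in Caco-2 monolayers at pH 6.5/7.4, reported as Papp. Standard contract assay.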

[16] = target: hERG (KCNH2) (Homo sapiens, UniProt Q12809); experiment: in vitro; conditions: CHO-K1 cells expressing human ERG
Chain of hERG (KCNH2) (Q12809 whole entry): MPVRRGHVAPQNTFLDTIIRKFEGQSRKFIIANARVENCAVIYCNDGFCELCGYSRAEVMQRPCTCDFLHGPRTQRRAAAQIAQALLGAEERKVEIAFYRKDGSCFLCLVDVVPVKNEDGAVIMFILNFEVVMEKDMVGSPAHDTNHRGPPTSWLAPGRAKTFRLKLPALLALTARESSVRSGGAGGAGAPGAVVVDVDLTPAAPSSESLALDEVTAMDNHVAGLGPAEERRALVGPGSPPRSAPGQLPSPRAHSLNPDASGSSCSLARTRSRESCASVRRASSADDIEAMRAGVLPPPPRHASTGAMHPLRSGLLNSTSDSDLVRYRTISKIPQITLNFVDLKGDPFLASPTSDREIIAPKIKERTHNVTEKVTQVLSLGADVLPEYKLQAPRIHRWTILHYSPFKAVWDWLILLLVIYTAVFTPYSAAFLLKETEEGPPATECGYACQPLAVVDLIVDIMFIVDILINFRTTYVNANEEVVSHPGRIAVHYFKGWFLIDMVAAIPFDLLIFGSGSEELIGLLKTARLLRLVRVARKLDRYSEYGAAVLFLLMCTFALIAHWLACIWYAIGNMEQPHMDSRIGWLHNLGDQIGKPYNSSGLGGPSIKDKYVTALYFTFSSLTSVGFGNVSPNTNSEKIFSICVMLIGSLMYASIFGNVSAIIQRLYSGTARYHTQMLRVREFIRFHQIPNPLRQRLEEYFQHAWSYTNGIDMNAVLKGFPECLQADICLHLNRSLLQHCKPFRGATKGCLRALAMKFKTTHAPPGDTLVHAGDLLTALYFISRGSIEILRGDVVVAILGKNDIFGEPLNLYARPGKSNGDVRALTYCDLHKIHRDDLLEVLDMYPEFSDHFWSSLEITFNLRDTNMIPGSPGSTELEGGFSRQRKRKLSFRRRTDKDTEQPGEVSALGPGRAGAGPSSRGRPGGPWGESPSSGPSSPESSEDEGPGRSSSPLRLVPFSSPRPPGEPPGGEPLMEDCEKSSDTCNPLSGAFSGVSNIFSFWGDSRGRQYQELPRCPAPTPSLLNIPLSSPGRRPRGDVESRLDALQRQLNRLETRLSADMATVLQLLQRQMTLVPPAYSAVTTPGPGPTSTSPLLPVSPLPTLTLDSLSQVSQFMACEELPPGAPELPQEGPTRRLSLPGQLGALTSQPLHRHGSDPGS

CCCCCCNC(=O)C1C(=O)N(O)C(=O)c2ccccc21 (stereo unspecified)
CC50 [1]: 57700 nM | IC50 [2]: 85 nM | IC50 [3]: 195 nM | Ratio EC50 [4]: 1 | inhibition at 0.5 h, 10 µM [5]: 12.7% | inhibition at 40 min, 10 µM [6]: 25.3% | inhibition at 40 min, 10 µM [7]: 24.6% | inhibition [8]: -5.5% | cytotoxicity at 72 h, 30 µM [9]: 4.9% | Activity [10]: -1.5% | Activity [11]: 5.8% | cytotoxicity at 72 h, 100 µM [12]: 26.8% | cytotoxicity at 72 h, 30 µM [13]: 5.1% | fraction unbound at 4 h, 10 µM [14]: 0.001 | Papp at 10 µM [15]: 24.6 ×10⁻⁶ cm/s | inhibition at 5 min, 0.1 µM [16]: 5.8%
